# Measurements: ChEMBL document CHEMBL4680121, “Development of (4-methoxyphenyl)-1H-tetrazol-5-amine regioisomers as a new class of selective antitubercular agents” (Eur J Med Chem, 2020)
# Columns and labels:
# Assay type in all cases: functional
# [1] = system: Mycobacterium tuberculosis; assay: Antitubercular activity against PAS/INH/EMB/RMP-resistant Mycobacterium tuberculosis Spec.210 assessed as fractional inhibitory concentration index in presence of 1/2 x MIC rifampicin incubated for 14 days by MABA method; conditions: time 14 day
# Summary of the method: (§1)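 Interaction analysis in Middlebrook 7H9 with 10% OADC. Combination MICs came from mixing the derivative (1 to 1/32 MIC) with the reference drug at 1/2 MIC, and the reverse, after 14 days at 37 °C with McFarland 1 inoculum. FICI was calculated from the combination MIC values and the MICs alone.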
# [2] = system: Mycobacterium tuberculosis; assay: Antitubercular activity against PAS/INH/EMB/RMP-resistant Mycobacterium tuberculosis Spec.210 assessed as fractional inhibitory concentration index in presence of 1/2 x MIC streptomycin incubated for 14 days by MABA method; conditions: time 14 day; summary of the method: as §1
# [3] = system: Mycobacterium tuberculosis; assay: Antitubercular activity against PAS/INH/EMB/RMP-resistant Mycobacterium tuberculosis Spec.210 assessed as reduction in bacterial growth incubated for 14 days in presence of 1/2 x MIC rifampicin by MABA method; conditions: Mycobacterium tuberculosis, 210, 336 h; time 14 day
# Summary of the method: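 Checkerboard-style combination in Middlebrook 7H9 broth with 10% OADC. The test derivative was varied from 1 to 1/32 of its MIC, and the reference drug was fixed at 1/2 its own MIC. Single-agent MICs were determined first by MABA. Samples of 4 ml received inoculum at 1 McFarland and were incubated 14 days at 37 °C. The endpoint was the lowest derivative concentration that inhibited growth.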
# [4] = system: Mycobacterium tuberculosis; assay: Antitubercular activity against PAS/INH/EMB/RMP-resistant Mycobacterium tuberculosis Spec.210 assessed as isoniazid MIC incubated for 14 days in presence of isoniazid by MABA method; conditions: Mycobacterium tuberculosis, 210, 336 h; time 14 day
# Summary of the method: (§2)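 In Middlebrook 7H9 with 10% OADC, the reference drug (INH, RMP, SM or EMB) at 1 to 1/32 of its MIC alone was mixed with the test derivative fixed at 1/2 its MIC. 4 ml samples were inoculated with McFarland 1 suspension and incubated 14 days at 37 °C. MIC is the lowest drug concentration in combination that inhibited growth.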
# [5] = system: Mycobacterium tuberculosis; assay: Antitubercular activity against PAS/INH/EMB/RMP-resistant Mycobacterium tuberculosis Spec.210 assessed as ethambutol MIC incubated for 14 days in presence of ethambutol by MABA method; conditions: Mycobacterium tuberculosis, 210, 336 h; time 14 day; summary of the method: as §2
# [6] = system: Mycobacterium tuberculosis; assay: Antitubercular activity against INH-resistant Mycobacterium tuberculosis Spec.800 assessed as reduction in bacterial growth incubated for 14 days in presence of 1/2 x MIC rifampicin by MABA method; conditions: Mycobacterium tuberculosis, 800, 336 h; time 14 day
# Summary of the method: (§3)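 Checkerboard-type combination in Middlebrook 7H9 with 10% OADC. The test derivative at 1 to 1/32 of its MIC alone was mixed with the reference drug fixed at 1/2 its MIC. 4 ml samples were inoculated with McFarland 1 suspension and incubated 14 days at 37 °C. MIC is the lowest derivative concentration in combination that inhibited growth in liquid medium.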
# [7] = system: Mycobacterium tuberculosis; assay: Antitubercular activity against INH-resistant Mycobacterium tuberculosis Spec.800 assessed as reduction in bacterial growth incubated for 14 days in presence of 1/2 x MIC ethambutol by MABA method; conditions: Mycobacterium tuberculosis, 800, 336 h; time 14 day; summary of the method: as §3
# [8] = system: Mycobacterium tuberculosis; assay: Antitubercular activity against INH-resistant Mycobacterium tuberculosis Spec.800 assessed as rifampicin MIC incubated for 14 days in presence of rifampicin by MABA method; conditions: Mycobacterium tuberculosis, 800, 336 h; time 14 day; summary of the method: as §2
# [9] = system: Mycobacterium tuberculosis; assay: Antitubercular activity against INH-resistant Mycobacterium tuberculosis Spec.800 assessed as streptomycin MIC incubated for 14 days in presence of streptomycin by MABA method; conditions: Mycobacterium tuberculosis, 800, 336 h; time 14 day; summary of the method: as §2
# [10] = system: Mycobacterium tuberculosis; assay: Antitubercular activity against INH-resistant Mycobacterium tuberculosis Spec.800 assessed as ethambutol MIC incubated for 14 days in presence of ethambutol by MABA method; conditions: Mycobacterium tuberculosis, 800, 336 h; time 14 day; summary of the method: as §2
# [11] = system: Mycobacterium tuberculosis; assay: Potentiation of rifampcin-induced antimycobacterial activity against INH-resistant Mycobacterium tuberculosis Spec.800 harboring InhA promoter mutation assessed as fold decrease in rifampicin MIC at 1/2X MIC incubated for 14 days in presence of rifampicin by MABA method; conditions: time 14 day
# Summary of the method: (§4)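 Combination assay in Middlebrook 7H9 broth with 10% OADC. The reference drug (INH, RMP, SM or EMB) was varied from 1 to 1/32 of its MIC, and the test derivative was fixed at 1/2 its own MIC. Single-agent MICs were determined first by MABA. Inoculum was 1 McFarland, with 14 days of incubation at 37 °C. The endpoint was the lowest reference-drug concentration that inhibited growth.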
# [12] = system: Mycobacterium tuberculosis; assay: Potentiation of ethambutol-induced antimycobacterial activity against INH-resistant Mycobacterium tuberculosis Spec.800 harboring InhA promoter mutation assessed as fold decrease in ethambutol MIC at 1/2X MIC incubated for 14 days in presence of ethambutol by MABA method; conditions: time 14 day; summary of the method: as §4
# [13] = system: Mycobacterium tuberculosis; assay: Potentiation of isoniazid-induced antimycobacterial activity against INH-resistant Mycobacterium tuberculosis Spec.800 harboring InhA promoter mutation assessed as fold decrease in isoniazid MIC at 1/2X MIC incubated for 14 days in presence of isoniazid by MABA method; conditions: time 14 day; summary of the method: as §4
Compound,fractional inhibitory concentration index (FICI) [1],fractional inhibitory concentration index (FICI) [2],MIC [3] [µg/mL],MIC [4] [µg/mL],MIC [5] [µg/mL],MIC [6] [µg/mL],MIC [7] [µg/mL],MIC [8] [µg/mL],MIC [9] [µg/mL],MIC [10] [µg/mL],fold change (FC) [11],fold change (FC) [12],fold change (FC) [13]
COc1ccc(-n2nnnc2Nc2ccc(Br)cc2)cc1,0.75,1,1,8,16,128,32,0.125,0.25,1,,,
COc1ccc(-n2nnnc2Nc2cccc(Br)c2)cc1,0.5,1.25,0.5,16,16,64,32,0.25,0.5,1,<=4,<=4,<=4
